Assay results reported in ChEMBL document CHEMBL1130249, “Cyclic enkephalin analogues with exceptional potency and selectivity for delta-opioid receptors” (J Med Chem, 1997).
Peptide text beside a SMILES is read from it.

Legend:
Format in all cases: tissue-based
[1] = target: Mu-type opioid receptor; assay: Inhibitory potency against Opioid receptor mu 1 was determined in electrically induced strips of guinea pig ileum (GPI)
How it was run: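 Ileum longitudinal muscle–myenteric plexus strips from male Hartley guinea pigs (250–500 g), in oxygenated Krebs at 37 °C under 1 g tension. Transmural stimulation at 0.1 Hz, 0.4-ms pulses, supramaximal voltage. IC50 from Hill fit of mean data from at least four tissues.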

[2] = target: Mu-type opioid receptor (Rattus norvegicus, UniProt P33535); assay: Inhibition of binding of radioligand [3H]CTOP to Opioid receptor mu 1 in rat brain
How it was run: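 Rat whole brain (less cerebellum) membranes, preincubated 30 min at 25 °C to strip endogenous peptides. Displacement of 0.5 nM [3H]CTOP in 50 mM Tris-HCl pH 7.4 containing BSA, bestatin, bacitracin, captopril and toluenesulfonyl fluoride; 10 concentrations over an 800-fold range; 3 h at 25 °C; filtration.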

[3] = target: Delta-type opioid receptor (Mus musculus, UniProt P32300); assay: Inhibitory potency against Opioid receptor delta 1 was determined in electrically induced smooth muscle contractions of mouse vas deferens (MVD)
How it was run: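 Vas deferens from male ICR mice (25–40 g), in Mg-free oxygenated Krebs at 37 °C under 0.5 g tension. Transmural stimulation at 0.1 Hz, 2.0-ms pulses, supramaximal voltage. […] IC50 from Hill fit of mean data from at least four tissues.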

[4] = target: Delta-type opioid receptor (Rattus norvegicus, UniProt P33533); assay: Inhibition of binding of radioligand [3H][p-Cl-phe]-DPDPE to Opioid receptor delta 1 in rat brain
Chain of Delta-type opioid receptor (Rattus norvegicus, UniProt P33533) (P33533 whole entry): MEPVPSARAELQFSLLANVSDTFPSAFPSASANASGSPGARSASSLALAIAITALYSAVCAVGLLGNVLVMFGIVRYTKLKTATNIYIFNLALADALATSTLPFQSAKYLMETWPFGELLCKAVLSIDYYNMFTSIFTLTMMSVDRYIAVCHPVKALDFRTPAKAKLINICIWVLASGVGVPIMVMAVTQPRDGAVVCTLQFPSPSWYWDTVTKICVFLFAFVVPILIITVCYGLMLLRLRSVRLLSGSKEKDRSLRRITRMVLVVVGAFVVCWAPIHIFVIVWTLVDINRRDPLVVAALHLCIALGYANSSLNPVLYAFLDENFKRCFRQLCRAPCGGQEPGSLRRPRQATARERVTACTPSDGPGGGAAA

Chain of Delta-type opioid receptor (Mus musculus, UniProt P32300) (P32300 whole entry): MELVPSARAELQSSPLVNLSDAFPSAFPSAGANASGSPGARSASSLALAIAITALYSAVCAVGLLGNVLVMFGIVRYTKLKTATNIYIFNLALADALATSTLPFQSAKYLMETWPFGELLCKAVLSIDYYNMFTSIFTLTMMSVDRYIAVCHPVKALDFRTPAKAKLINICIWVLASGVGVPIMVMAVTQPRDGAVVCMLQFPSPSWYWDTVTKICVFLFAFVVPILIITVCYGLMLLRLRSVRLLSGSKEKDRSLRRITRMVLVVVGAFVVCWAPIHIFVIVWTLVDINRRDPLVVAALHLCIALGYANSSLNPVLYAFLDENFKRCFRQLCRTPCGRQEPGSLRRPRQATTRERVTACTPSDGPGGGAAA
Chain of Mu-type opioid receptor (Rattus norvegicus, UniProt P33535) (P33535 whole entry): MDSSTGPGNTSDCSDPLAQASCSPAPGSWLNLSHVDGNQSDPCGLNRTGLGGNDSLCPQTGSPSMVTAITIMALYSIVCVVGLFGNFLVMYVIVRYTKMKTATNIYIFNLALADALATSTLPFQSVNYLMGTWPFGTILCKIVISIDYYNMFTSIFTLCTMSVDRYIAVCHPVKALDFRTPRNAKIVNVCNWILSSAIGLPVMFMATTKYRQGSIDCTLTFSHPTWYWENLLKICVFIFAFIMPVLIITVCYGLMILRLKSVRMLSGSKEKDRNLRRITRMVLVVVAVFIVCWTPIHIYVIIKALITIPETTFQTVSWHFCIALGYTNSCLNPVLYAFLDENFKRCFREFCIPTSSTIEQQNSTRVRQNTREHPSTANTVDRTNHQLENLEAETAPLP

CC1(C)SSC[C@@H](C(=O)N[C@@H](Cc2ccccc2)C(=O)O)NC(=O)[C@H](Cc2ccccc2)NC(=O)CNC(=O)[C@@H]1NC(=O)[C@@H](N)Cc1ccc(O)cc1 (HELM PEPTIDE1{Y.[CC(C)(S[*:3])[C@@H](N[*:1])C(=O)[*:2]].G.F.C.F}$PEPTIDE1,PEPTIDE1,2:R3-5:R3$$$V2.0)
IC50 [1]: 83 nM

CC1(C)SSC(C)(C)[C@@H](NC(=O)[C@@H](N)Cc2ccc(O)cc2)C(=O)NCC(=O)N[C@@H](Cc2ccccc2)C(=O)N[C@@H]1C(=O)N[C@@H](Cc1ccccc1)C(=O)O
IC50 [1]: 5800 nM
IC50 [2]: 11400 nM
IC50 [3]: 1.89 nM
IC50 [4]: 4 nM

CC1(C)SSC(C)(C)[C@@H](NC(=O)[C@@H](N)Cc2ccc(O)cc2)C(=O)NCC(=O)N[C@@H](Cc2ccc(Br)cc2)C(=O)N[C@@H]1C(=O)N[C@@H](Cc1ccccc1)C(=O)O
IC50 [1]: 3400 nM
IC50 [2]: 4200 nM
IC50 [3]: 0.18 nM
IC50 [4]: 0.2 nM

CC1(C)SSC(C)(C)[C@@H](NC(=O)[C@@H](N)Cc2ccc(O)cc2)C(=O)NCC(=O)N[C@@H](Cc2ccc(I)cc2)C(=O)N[C@@H]1C(=O)N[C@@H](Cc1ccccc1)C(=O)O
IC50 [1]: 8700 nM
IC50 [2]: 7300 nM
IC50 [3]: 0.8 nM
IC50 [4]: 0.47 nM

CC1(C)SSC(C)(C)[C@@H](NC(=O)[C@@H](N)Cc2ccc(O)cc2)C(=O)NCC(=O)N[C@@H](Cc2ccc(F)cc2)C(=O)N[C@@H]1C(=O)N[C@@H](Cc1ccccc1)C(=O)O
IC50 [1]: 740 nM
IC50 [2]: 1650 nM
IC50 [3]: 0.016 nM
IC50 [4]: 0.43 nM

CC1(C)SSC(C)(C)[C@@H](NC(=O)[C@@H](N)Cc2ccc(O)cc2)C(=O)NCC(=O)N[C@@H](Cc2ccc(Cl)cc2)C(=O)N[C@@H]1C(=O)N[C@@H](Cc1ccccc1)C(=O)O
IC50 [1]: 420 nM
IC50 [2]: 1700 nM
IC50 [3]: 0.17 nM
IC50 [4]: 0.4 nM
